Measured values from ChEMBL document CHEMBL4602650, “Quinolone-N-acylhydrazone hybrids as potent Zika and Chikungunya virus inhibitors” (Bioorg Med Chem Lett, 2020).
Calls of active or inactive are those of the source. The calls are words filed in the database; no cut-off is given here.

How the values were obtained:
[1] = Cytotoxicity against African green monkey Vero cells assessed as reduction in cell viability by MTT assay; assay type: cell-based; details: chlorocebus sabaeus
Outline: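 Vero cell viability tested over 100–2000 µM. CC50 is the concentration reducing viability by 50% versus untreated controls. Mean ± SD of 3 independent experiments.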

[2] = system: Zika virus; assay: Antiviral activity against Zika virus infected in African green monkey Vero cells assessed as reduction in viral replication treated with compound at 1 hr post-viral infection; assay type: functional, organism-based
Outline: (§1)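 Vero cells infected at MOI 0.1 and given 1 h for viral adsorption, then treated with increasing compound concentrations. EC50 is the concentration reducing viral replication by 50% versus infected controls. Mean ± SD of three independent experiments.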

[3] = Selectivity index, ratio of CC50 for African monkey Vero cells to EC50 for Zika virus infected in African green monkey Vero cells; assay type: toxicity; details: read-out: Ratio CC50/EC50
Outline: (§2)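 SI = CC50 in Vero cells divided by EC50 against the matching virus in Vero cells. Both values come from three independent experiments.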

[4] = system: Chikungunya virus; assay: Antiviral activity against Chikungunya virus infected in African green monkey Vero cells assessed as reduction in viral replication treated with compound at 1 hr post-viral infection; assay type: functional, organism-based; outline: as §1
[5] = Selectivity index, ratio of CC50 for African monkey Vero cells to EC50 for Chikungunya virus infected in African green monkey Vero cells; assay type: toxicity; details: read-out: Ratio CC50/EC50; outline: as §2
[6] = Ratio of RibavarinCC50 to compound CC50 for African green monkey Vero cells assessed as reduction in cell viability by MTT assay; assay type: cell-based; details: chlorocebus sabaeus
[7] = system: Chikungunya virus; assay: Antiviral activity against Chikungunya virus infected in African green monkey Vero cells assessed as reduction in viral RNA production; assay type: functional, organism-based
[8] = system: Chikungunya virus; assay: Antiviral activity against Chikungunya virus infected in African green monkey Vero cells assessed as reduction in viral replication at 10 uM treated with compound at 16 hrs post infection by plaque formation assay; assay type: functional, organism-based
[9] = system: Chikungunya virus; assay: Antiviral activity against Chikungunya virus infected in African green monkey Vero cells assessed as reduction in viral replication at 10 uM treated with compound up to 12 hrs post infection by plaque formation assay; assay type: functional, organism-based
[10] = system: Zika virus; assay: Antiviral activity against Zika virus infected in African green monkey Vero cells assessed as reduction in viral replication at 10 uM treated with compound at 6 hrs post infection by plaque formation assay; assay type: functional, organism-based
[11] = system: Zika virus; assay: Antiviral activity against Zika virus infected in African green monkey Vero cells assessed as reduction in viral RNA production; assay type: functional, organism-based
[12] = system: Zika virus; assay: Antiviral activity against Zika virus infected in African green monkey Vero cells assessed as reduction in viral replication at 10 uM treated with compound up to 6 hrs post infection by plaque formation assay; assay type: functional, organism-based
[13] = system: Zika virus; assay: Antiviral activity against Zika virus infected in African green monkey Vero cells assessed as reduction in viral replication at 10 uM treated with compound at 12 hrs post infection by plaque formation assay; assay type: functional, organism-based

O=C(N/N=C/c1ccccc1O)c1c[nH]c2ccc(Br)cc2c1=O
CC50 [1]: 443 µM | EC50 [2]: 0.81 µM | selectivity ratio [3]: 548 | EC50 [4]: 2.7 µM | selectivity ratio [5]: 164 | selectivity ratio [6]: ≥ 2

O=C(N/N=C/c1ccccc1O)c1c[nH]c2ccc(F)cc2c1=O
CC50 [1]: 669 µM | EC50 [2]: 0.75 µM | selectivity ratio [3]: 893 | EC50 [4]: 1.06 µM | selectivity ratio [5]: 632 | Activity [7]: Dose-dependent effect | Activity [8]: inactive | Activity [9]: Active | selectivity ratio [6]: ≥ 2

NC(=O)c1ncn([C@@H]2O[C@H](CO)[C@@H](O)[C@H]2O)n1 [RIBAVIRIN]
CC50 [1]: 297 µM | EC50 [2]: 3.95 µM | selectivity ratio [3]: 75.2 | EC50 [4]: 2.42 µM | selectivity ratio [5]: 122 | Activity [9]: inactive | Activity [10]: inactive

O=C(N/N=C/c1ccccc1O)c1c[nH]c2ccccc2c1=O
CC50 [1]: 502 µM | EC50 [2]: 0.76 µM | selectivity ratio [3]: 661 | EC50 [4]: 2.85 µM | selectivity ratio [5]: 176 | selectivity ratio [6]: ≥ 2

O=C(N/N=C/c1ccccc1O)c1c[nH]c2ccc(Cl)cc2c1=O
CC50 [1]: 1110 µM | EC50 [2]: 0.79 µM | selectivity ratio [3]: 1410 | EC50 [4]: 2.77 µM | selectivity ratio [5]: 402 | Activity [11]: Dose-dependent effect | Activity [12]: Active | Activity [13]: Active | selectivity ratio [6]: ≥ 2
